Test results as given in ChEMBL document CHEMBL4373711, “Development of 3,5-Dinitrophenyl-Containing 1,2,4-Triazoles and Their Trifluoromethyl Analogues as Highly Efficient Antitubercular Agents Inhibiting Decaprenylphosphoryl-β-d-ribofuranose 2'-Oxidase” (J Med Chem, 2019).
Values after ≈ are worked out from the molar mass of the structure shown. Active and inactive are the calls of the source. The rule behind the calls is not given here.

Tests used:
Candida tropicalis = assay: Antifungal activity against Candida tropicalis ATCC 750 CCM 8264 at highest concentration measured after 24 to 48 hrs by alamar blue dye based broth microdilution assay; format: functional, organism-based
[1] = test system: Mycobacterium tuberculosis; assay: Antimycobacterial activity against Mycobacterium tuberculosis H37Rv CNCTC My 331/88 after 21 days; format: functional; settings: H37Rv CNCTC My 331/88, 504 h
In short: (§1)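 M. tuberculosis strains (H37Rv and clinical MDR/XDR isolates) tested by microdilution in Šula's semisynthetic medium. Compounds were dissolved in DMSO and tested at 32 to 0.03 µM in twofold steps. Inoculum was a 1.0 McFarland suspension diluted 10-3. Plates were incubated at 37 °C and read at 14 and 21 days.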

Mycobacterium kansasii [2] = assay: Antimycobacterial activity against Mycobacterium kansasii 6509/96 after 21 days; format: functional; settings: 6509/96, 504 h
In short: (§2)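 Microdilution in Šula's semisynthetic medium; compounds in DMSO at 32–0.03 µM. Inoculum from 1.0 McFarland suspension diluted 10-4. […] Isoniazid and rifampicin as reference drugs.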

Mycobacterium kansasii [3] = assay: Antimycobacterial activity against Mycobacterium kansasii CNCTC My 235/80 after 14 days; format: functional; settings: CNCTC My 235/80, 336 h; in short: as §2
Escherichia coli = assay: Antibacterial activity against Escherichia coli ATCC 25922 CCM 3954 at highest concentration measured after 24 to 48 hrs by alamar blue dye based broth microdilution assay; format: functional, organism-based
Mycobacterium avium [4] = assay: Antimycobacterial activity against Mycobacterium avium CNCTC My 330/88 after 14 days; format: functional; settings: CNCTC My 330/88, 336 h
In short: (§3)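 M. avium was tested by microdilution in Šula's semisynthetic medium, with compounds dissolved in DMSO and serially diluted from 1000 down to 1. Inoculum was a 1.0 McFarland suspension diluted 10-5. Plates were incubated at 37 °C and read at 14 and 21 days. […] Isoniazid and rifampicin served as standards.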

HepG2 = assay: Cytotoxicity against human HepG2 cells assessed as reduction in cell viability after 48 hrs by CellTiter 96 aqueous one solution assay; format: cell-based; settings: HepG2, 48 h
Klebsiella pneumoniae = assay: Antibacterial activity against Klebsiella pneumoniae at highest concentration measured after 24 to 48 hrs by alamar blue dye based broth microdilution assay; format: functional, organism-based
Pichia kudriavzevii = assay: Antifungal activity against Candida krusei ATCC 6258 CCM8271 at highest concentration measured after 24 to 48 hrs by alamar blue dye based broth microdilution assay; format: functional, organism-based
A-431 = assay: Cytotoxicity against human A431 cells assessed as reduction in cell viability after 48 hrs by CellTiter 96 aqueous one solution assay; format: cell-based; settings: A-431, 48 h
[5] = test system: Trichophyton interdigitale; assay: Antifungal activity against Trichophyton interdigitale ATCC 9533 CCM 8377 at highest concentration measured after 72 to 120 hrs by alamar blue dye based broth microdilution assay; format: functional
Mycobacterium kansasii [6] = assay: Antimycobacterial activity against Mycobacterium kansasii 6509/96 after 14 days; format: functional; settings: 6509/96, 336 h; in short: as §2
Staphylococcus aureus [7] = assay: Antibacterial activity against methicillin-resistant Staphylococcus aureus subsp. aureus ATCC 43300 CCM 4750 at highest concentration measured after 24 to 48 hrs by alamar blue dye based broth microdilution assay; format: functional, organism-based
Candida parapsilosis = assay: Antifungal activity against Candida parapsilosis ATCC 22019 CCM 8260 at highest concentration measured after 24 to 48 hrs by alamar blue dye based broth microdilution assay; format: functional, organism-based
Candida albicans = assay: Antifungal activity against Candida albicans ATCC 24433 CCM 8320 at highest concentration measured after 24 to 48 hrs by alamar blue dye based broth microdilution assay; format: functional, organism-based
[8] = Cytotoxicity against human A431 cells assessed as cell viability at 30 uM after 48 hrs by CellTiter 96 aqueous one solution assay relative to control; format: cell-based, A-431; settings: read-out: Activity
In short: (§4)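 HepG2 (DMEM, 10% FBS, 1 mM pyruvate) or A431 (DMEM, 10% FBS) seeded 10,000 cells/well, 24 h at 37 °C, 5% CO2, then 30 µM compound for 48 h. MTS reagent 60 min, absorbance 490 nm, background subtracted; 0.1% DMSO vehicle = 100%, 10% SDS = 0% viability.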

Enterococcus faecalis = assay: Antibacterial activity against Enterococcus faecalis ATCC 29212 CCM 4224 at highest concentration measured after 24 to 48 hrs by alamar blue dye based broth microdilution assay; format: functional, organism-based
Lichtheimia corymbifera = assay: Antifungal activity against Lichtheimia corymbifera CCM 8077 at highest concentration measured after 24 to 48 hrs by alamar blue dye based broth microdilution assay; format: functional, organism-based
[9] = test system: Staphylococcus epidermidis; assay: Antibacterial activity against Staphylococcus epidermidis at highest concentration measured after 24 to 48 hrs by alamar blue dye based broth microdilution assay; format: functional, organism-based
Mycobacterium kansasii [10] = assay: Antimycobacterial activity against Mycobacterium kansasii CNCTC My 235/80 after 7 days; format: functional; settings: CNCTC My 235/80, 168 h; in short: as §2
Aspergillus fumigatus = assay: Antifungal activity against Aspergillus fumigatus ATCC 204305 at highest concentration measured after 24 to 48 hrs by alamar blue dye based broth microdilution assay; format: functional, organism-based
Mycobacterium avium [11] = assay: Antimycobacterial activity against Mycobacterium avium CNCTC My 330/88 after 21 days; format: functional; settings: CNCTC My 330/88, 504 h; in short: as §3
[12] = test system: Mycobacterium tuberculosis; assay: Antimycobacterial activity against Mycobacterium tuberculosis H37Rv CNCTC My 331/88 after 14 days; format: functional; settings: H37Rv CNCTC My 331/88, 336 h; in short: as §1
Staphylococcus aureus [13] = assay: Antibacterial activity against Staphylococcus aureus subsp. aureus ATCC 29213 CCM 4223 at highest concentration measured after 24 to 48 hrs by alamar blue dye based broth microdilution assay; format: functional, organism-based
Mycobacterium kansasii [14] = assay: Antimycobacterial activity against Mycobacterium kansasii 6509/96 after 7 days; format: functional; settings: 6509/96, 168 h; in short: as §2
Aspergillus flavus = assay: Antifungal activity against Aspergillus flavus CCM 8363 at highest concentration measured after 24 to 48 hrs by alamar blue dye based broth microdilution assay; format: functional, organism-based
[15] = Cytotoxicity against human HepG2 cells assessed as cell viability at 30 uM after 48 hrs by CellTiter 96 aqueous one solution assay relative to control; format: cell-based; settings: read-out: Activity; in short: as §4
Mycobacterium kansasii [16] = assay: Antimycobacterial activity against Mycobacterium kansasii CNCTC My 235/80 after 21 days; format: functional; settings: CNCTC My 235/80, 504 h; in short: as §2
Pseudomonas aeruginosa = assay: Antibacterial activity against Pseudomonas aeruginosa ATCC 27853 CCM 3955 at highest concentration measured after 24 to 48 hrs by alamar blue dye based broth microdilution assay; format: functional, organism-based
Serratia marcescens = assay: Antibacterial activity against Serratia marcescens at highest concentration measured after 24 to 48 hrs by alamar blue dye based broth microdilution assay; format: functional, organism-based

SMILES | Activity (Candida tropicalis) | MIC99 [1] | MIC99 (Mycobacterium kansasii [2]) | MIC99 (Mycobacterium kansasii [3]) | Activity (Escherichia coli) | MIC99 (Mycobacterium avium [4]) | IC50 (HepG2) | Activity (Klebsiella pneumoniae) | Activity (Pichia kudriavzevii) | IC50 (A-431) | Activity [5] | MIC99 (Mycobacterium kansasii [6]) | Activity (Staphylococcus aureus [7]) | Activity (Candida parapsilosis) | Activity (Candida albicans) | viability at 48 h, 30 µM [8] | Activity (Enterococcus faecalis) | Activity (Lichtheimia corymbifera) | Activity [9] | MIC99 (Mycobacterium kansasii [10]) | also measured
COc1ccc(CSc2nnc(-c3cc([N+](=O)[O-])cc([N+](=O)[O-])c3)n2C)cc1 | inactive | 0.5 µM (≈ 0.201 µg/mL) | 2 µM (≈ 0.803 µg/mL) | 2 µM (≈ 0.803 µg/mL) | inactive | 16 µM (≈ 6.42 µg/mL) | > 30 µM | inactive | inactive | > 30 µM | inactive | 2 µM (≈ 0.803 µg/mL) | inactive | inactive | inactive | 104% | inactive | inactive | inactive | 1 µM (≈ 0.401 µg/mL) | Activity (Aspergillus fumigatus): inactive; MIC99 (Mycobacterium avium [11]): 16 µM (≈ 6.42 µg/mL); MIC99 [12]: 0.25 µM (≈ 0.1 µg/mL); Activity (Staphylococcus aureus [13]): inactive; MIC99 (Mycobacterium kansasii [14]): 2 µM (≈ 0.803 µg/mL); Activity (Aspergillus flavus): inactive; viability at 48 h, 30 µM [15]: 107%; MIC99 (Mycobacterium kansasii [16]): 4 µM (≈ 1.61 µg/mL); Activity (Pseudomonas aeruginosa): inactive; Activity (Serratia marcescens): inactive
O=[N+]([O-])c1cc(CSc2nnc(-c3ccccc3)n2-c2ccc(Cl)c(Cl)c2)cc([N+](=O)[O-])c1 | inactive | 2 µM (≈ 1 µg/mL) | 2 µM (≈ 1 µg/mL) | 1 µM (≈ 0.502 µg/mL) | inactive | 125 µM (≈ 62.8 µg/mL) | > 30 µM | inactive | inactive | > 30 µM | inactive | 1 µM (≈ 0.502 µg/mL) | inactive | inactive | inactive | 136% | inactive | inactive | inactive | 0.5 µM (≈ 0.251 µg/mL) | Activity (Aspergillus fumigatus): inactive; MIC99 (Mycobacterium avium [11]): 125 µM (≈ 62.8 µg/mL); MIC99 [12]: 1 µM (≈ 0.502 µg/mL); Activity (Staphylococcus aureus [13]): inactive; MIC99 (Mycobacterium kansasii [14]): 0.5 µM (≈ 0.251 µg/mL); Activity (Aspergillus flavus): inactive; viability at 48 h, 30 µM [15]: 134%; MIC99 (Mycobacterium kansasii [16]): 2 µM (≈ 1 µg/mL); Activity (Pseudomonas aeruginosa): inactive; Activity (Serratia marcescens): inactive
